Experimental data as given in article PMC9390995 (Science Advances, 2022).

Key:
[1] = system: p-STAT5/p-STAT6 in hPBMCs; assay: γc cytokine-stimulated STAT phosphorylation, Western blot; assay type: cell-based, human; conditions: fig. S1
Summary of the method: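 hPBMCs in RPMI 1640 with 10% FBS at 37°C, 5% CO2, plated 5×10^5 per well. Pretreated 1 h with test compound, then stimulated with IL-2, IL-4, IL-7, IL-9, IL-15 or IL-21. Lysed in RIPA buffer with protease/phosphatase inhibitors. p-STAT5/p-STAT6 by Western blot normalized to GAPDH; three independent experiments.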

JAK2 = conditions: read-out: IC50 against JAK2; cited from earlier work
JAK1 = JAK1 (Homo sapiens, UniProt P23458); conditions: biochemical assays; cited from earlier work
JAK1, sequence (P23458 whole entry): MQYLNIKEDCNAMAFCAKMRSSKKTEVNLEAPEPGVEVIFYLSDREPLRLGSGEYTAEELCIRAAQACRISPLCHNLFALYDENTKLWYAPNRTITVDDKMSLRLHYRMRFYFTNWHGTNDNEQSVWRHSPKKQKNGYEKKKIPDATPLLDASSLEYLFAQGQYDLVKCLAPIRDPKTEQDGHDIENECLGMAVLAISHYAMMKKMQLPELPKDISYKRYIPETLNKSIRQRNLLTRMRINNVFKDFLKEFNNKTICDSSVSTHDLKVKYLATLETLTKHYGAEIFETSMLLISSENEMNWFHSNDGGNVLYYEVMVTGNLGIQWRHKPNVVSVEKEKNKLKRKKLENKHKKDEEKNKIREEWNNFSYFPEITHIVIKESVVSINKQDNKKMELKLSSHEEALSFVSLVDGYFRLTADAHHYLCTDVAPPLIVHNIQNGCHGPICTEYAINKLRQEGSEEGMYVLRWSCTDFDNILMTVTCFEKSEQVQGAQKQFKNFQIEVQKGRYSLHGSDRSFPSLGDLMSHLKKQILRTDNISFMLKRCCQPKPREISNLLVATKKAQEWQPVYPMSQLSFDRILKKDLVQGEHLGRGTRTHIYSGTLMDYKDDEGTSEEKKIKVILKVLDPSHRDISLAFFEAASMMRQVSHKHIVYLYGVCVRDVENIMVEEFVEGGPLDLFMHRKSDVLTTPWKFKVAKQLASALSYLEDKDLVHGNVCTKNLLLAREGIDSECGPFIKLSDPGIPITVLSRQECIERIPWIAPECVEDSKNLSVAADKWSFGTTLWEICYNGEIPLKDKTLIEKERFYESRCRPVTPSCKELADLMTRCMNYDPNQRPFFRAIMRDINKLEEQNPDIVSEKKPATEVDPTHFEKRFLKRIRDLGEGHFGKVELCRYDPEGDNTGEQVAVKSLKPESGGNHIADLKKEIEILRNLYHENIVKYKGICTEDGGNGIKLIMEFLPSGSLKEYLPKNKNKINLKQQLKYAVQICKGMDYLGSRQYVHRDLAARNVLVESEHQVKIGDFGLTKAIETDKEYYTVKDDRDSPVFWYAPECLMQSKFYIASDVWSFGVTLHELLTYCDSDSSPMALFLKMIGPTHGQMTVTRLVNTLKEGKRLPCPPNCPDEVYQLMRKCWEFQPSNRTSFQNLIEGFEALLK

| Compound | IL-2-induced p-STAT5 levels [1] | IC50 (JAK2) | preference for JAK1 over JAK2 (JAK1) |
| --- | --- | --- | --- |
| C=CC(=O)N1C[C@H](Nc2ncnc3[nH]ccc23)CC[C@@H]1C [Ritlecitinib, 1-((2S,5R)-5-((7H-pyrrolo[2,3-d]pyrimidin-4-yl)amino)-2-methylpiperidin-1-yl)prop-2-en-1-one] | potent inhibition | > 10 µM |  |
| O=C(Nc1nc2cccc(-c3ccc(CN4CCS(=O)(=O)CC4)cc3)n2n1)C1CC1 [filgotinib] |  |  | 2.8 fold |
| CC[C@@H]1CN(C(=O)NCC(F)(F)F)C[C@@H]1c1cnc2cnc3[nH]ccc3n12 [upadacitinib] |  |  | 2.4 fold |
